From PubChem
APP 5'UTR act: activators of APP 5'UTR luciferase reporter, primary screen, SH-SY5Y cells. activation, % at 2 µM. 190,000 tested, 1% active. SH-SY5Y APP 5'UTR luciferase reporter, luminescence; zero percent = DMSO vehicle wells;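 active = activation above a set limit, based on mean plus 3 SD of controls, cut at about 140% in these data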
STAT3 blocker: IL-6 driven STAT3 reporter inhibitors, primary screen, U3A cells, luciferase, luminescence, MLSCN library. IL-6 STAT3-luciferase reporter; host cell line lacks STAT1. inhibition, % at 5.5 µM. AID 862, 2007. 190,000 tested, 0.89% active;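 active = inhibition above the mean inhibition across all screened compounds plus 3 SD, cut at about 44% in these data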;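 note: 0% = DMSO only wells and 100% = 100 µM nifuroxazide control wells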
STAT1 activator: STAT1 signaling activators, primary screen, cell-based, HTS, luciferase reporter; NIH 3T3 STAT1-luciferase reporter, IFN-gamma, luminescence; 100% = IFN-gamma alone, no compound; activation (% of control), % at 5.5 µM; 200,000 tested, 2.6% active; AID 932, 2007;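 active = activation above the screen-wide mean activation plus 3 SD, cut at about 130% in these data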;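 note: raw ratio to IFN-gamma control signal so 100% means no change and 0% no light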
STAT3 activator: IL-6 driven STAT3 reporter potentiators, primary screen, U3A cells, luciferase, luminescence, MLSCN library. IL-6 STAT3-luciferase reporter; 100% = signal with IL-6 EC80 alone. activation (% of control), % at 5.6 µM. 190,000 tested, 0.91% active. AID 871, 2007;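 active = activation above the screen-wide mean of compound activation plus 3 SD, cut at about 130% in these data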;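 note: 0% = background luminescence of wells with medium and substrate only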
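Test system: human U3A cells carrying STAT3-luciferase construct; control set: IL-6-only wells as 100% reference; timing: compound pre-incubation 1 h before IL-6, then 6 h stimulation at 37 °C; also added: IL-6 stimulus at 33 ng/mL final; evaluation: % activation versus median of IL-6-stimulated wells; detection: reporter luminescence signal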
STAT1 blocker: STAT1 signaling inhibitors, primary screen, cell-based, HTS, luciferase reporter. NIH 3T3 STAT1-luciferase reporter, IFN-gamma, luminescence. inhibition, % at 5.5 µM. 200,000 tested, 0.35% active. AID 920, 2007;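 active = inhibition above a set limit, the mean inhibition across all tested compounds plus 3 SD, cut at about 34% in these data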;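 note: 0% = IFN-gamma with DMSO and 100% = IFN-gamma with 300 µM nifuroxazide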
NF-kB expr up: activators of NF-kB expression in neurons, primary screen, cell-based, HTS | 190,000 tested, 1.6% active | fold change at 12.5 µM | AID 1239, 2008 | human neuronal cells, NF-kB reporter expression; stronger effect = higher value; in the data active = fold change above about 3.3
* marks the source's active call; other numbers are inactive results; / = not tested or not shown. Shown are actives, neighbours in structure and some others; about 4.9% of the full set was active somewhere.

SMILES	APP 5'UTR act	STAT3 blocker	STAT1 activator	STAT3 activator	STAT1 blocker	NF-kB expr up
CSCc1ccc(C(=O)Nc2ccc(C(N)=O)cc2)cc1	85	9	147*	98	-53	1.8
O=[N+]([O-])c1cnn(-c2nc(-c3ccco3)cc(C(F)(F)F)n2)c1	29	15	95	94	3	1.2
O=C(Nc1ccccc1C(=O)OCC(=O)c1c[nH]c2ccccc12)c1ccco1	4	-12	104	116	-4	0.57
COc1ccc(C)cc1N(C(=O)COc1cccc(F)c1)c1nc2ccccc2s1	-9	-36	102	134*	-3	1.1
Cc1cc2nc(-c3cccnc3SCC(=O)NC3CC3)[nH]c2cc1C	41	-13	121	111	-26	1.1
O=C(O)c1cc(N/N=C/c2ccc3c(c2)OCCO3)ccc1Cl	82	-28	58	120	48*	5.5*
CN(C)c1ccc(-c2noc(-c3ccccc3O)n2)cc1	144*	40	97	68	3	1.5
CCOC(=O)c1ccc(NC(=O)N2CCN(Cc3ccccc3)CC2)cc1	15	-28	108	133*	-10	0.83
COC(=O)c1ccc(C)c(NS(=O)(=O)c2ccc(OC)cc2)c1	-94	-24	103	120	0	4*
CC(=O)OCc1nc2ccccc2s1	17	-75	135*	163*	-38	1.3
O=C(CSC1=NCCN1)Nc1cccc(C(F)(F)F)c1	-2	-8	142*	106	-44	1.2
O=C1NC2(CCCC2)Oc2ccccc21	23	0	95	101	4	3.5*
Cc1ccc2nc(-c3ccc(NC(=O)Cc4cccs4)cc3)[nH]c2c1	109	21	145*	87	-50	2.2
CC(C)(C)C(=O)Nc1ccc2oc(-c3cc(F)c(F)cc3Cl)nc2c1	112	1	142*	100	-45	4.3*
O=C(NCc1ccccc1F)c1ccc2c(c1)OCO2	3	0	99	105	1	1.3
Oc1ccc(Nc2nc(N3CCCC3)c3ccccc3n2)cc1	-8	6	115	99	-16	0.47
O=C(c1cc(COc2c(F)cccc2F)on1)N1CCC(c2ccccc2F)C1 (configuration not stated)	32	-9	132*	112	-36	2.5
CC(C)=CC(=O)Nc1nnc(C)s1	52	6	110	98	-8	1.3
NC(=O)CSc1nnc(-c2ccc3c(c2)OCO3)o1	94	9	113	93	-14	2.4
O=C(Nc1cc(C(F)(F)F)ccc1N1CCOCC1)c1ccc2ccccc2n1	30	-37	101	134*	-1	1.1
Cc1csc(SCc2nnc(-c3ccccc3Br)o2)n1	185*	7	134*	98	-37	5.4*
O=C(CN(Cc1cccs1)C(=O)CCC(=O)Nc1ccccn1)NCc1ccccc1	0	0	91	104	8	0.98
COc1ccc(-c2nc(CN(Cc3cnn(C)c3)C(C)C)c(C)o2)c(OC)c1	-5	8	97	98	3	1.1
Cc1cc(NC(=O)c2noc3c2CCc2ccccc2-3)n(-c2ccccc2)n1	-14	-3	101	103	0	0.98
CCc1ccc(NC(=O)c2cc(-c3cccs3)on2)cc1	39	12	136*	97	-42	2.3
SMILES	APP 5'UTR act	STAT3 blocker	STAT1 activator	STAT3 activator	STAT1 blocker	NF-kB expr up
COc1ccc(N2C(=O)C3CC(C)=C(C)CC3C2=O)c(OC)c1 (configuration not stated)	3	-7	115	104	-16	1.1
O=C(NCCCCO)c1ccc2c3c(cccc13)CC2	3	2	100	102	-2	0.97
Fc1ccc(OCc2nc3ccccc3s2)cc1	269*	9	136*	101	-42	5.2*
COc1ccc(CN2CCCC(C(=O)c3cccc(OC(C)C)c3)C2)cc1Cn1cccn1 (configuration not stated)	4	-8	91	111	8	0.9
O=[N+]([O-])c1ccc2c(c1)nc1n2CCN(C2CCCCC2)C1	91	2	144*	104	-47	/
Cc1ccc2nc(-c3ccccn3)oc2c1	176*	39	116	72	-17	4.5*
CCCCCn1cnc2sc(CC)cc2c1=O	66	-6	144*	108	-49	2.3
O=C(Nc1nc(-c2ccccn2)cs1)c1ccco1	-32	2	111	101	-14	1.9
COc1ccc(-c2nnc(SCC(=O)NCc3ccco3)o2)cc1	10	1	104	103	-5	1.3
CCOC(=O)CCSc1nc(-c2ccc3c(c2)OCO3)cc(C(F)(F)F)c1C#N	-9	3	107	98	-8	1.1
Nc1ncccc1OCc1ccc(Br)cc1	67	19	141*	91	-47	3.1
Cc1ccc(-c2nnc(-c3cccc(Br)c3)o2)cc1	109	-19	122	120	-26	3.7*
COC(=O)c1cnc(SCc2ccc(Cl)cc2)n1C	227*	6	117	97	-19	1.8
c1ccc(-c2ccccc2OCc2nnc3n2CCC3)cc1	0	-1	99	106	1	1.2
COc1ccc(-c2csc(Nc3ncccc3C)n2)cc1OC	31	12	141*	90	-46	1
C/C(=N\NC(=O)c1ccccn1)c1ccc(C(=O)O)s1	64	7	133*	99	-37	1.1
CCS(=O)(=O)C1=NN2C(=N)/C(=C\c3ccc(SCc4ccco4)o3)C(=O)N=C2S1	7	6	108	103	-8	1.4
O=C(O)COc1ccccc1/C=C1\SC(=Nc2ccc(F)cc2)N(c2ccc(F)cc2)C1=O	13	11	89	94	11	1.3
Cc1onc(-c2c(F)cccc2Cl)c1C(=O)OCn1nnc2ccccc2c1=O	-2	0	94	103	7	5.6*
O=[N+]([O-])c1cccc2ccc(/C=C/c3ccc(Cl)cc3)nc12	23	-24	113	115	-14	2
O=C(Cn1ncc(N2CCCC2)c(Cl)c1=O)c1ccc(Cl)cc1	83	0	136*	110	-41	1.3
CCCCCn1c(N(C)Cc2ccccc2)nc2c1c(=O)[nH]c(=O)n2C	1	-6	102	113	-2	0.73
O=C(N/N=C/c1ccco1)c1ccccc1OCc1ccc(Br)cc1	22	-5	116	108	-18	1.2
COc1ccc2nc(/N=C(\N)NC(=O)N3c4ccccc4Sc4ccccc43)nc(C)c2c1	2	8	109	93	-10	0.6
COc1cccc(C(=O)N=c2sc3cc(S(C)(=O)=O)ccc3n2C)c1	114	11	132*	93	-38	1.1
